Among the data in ChEMBL document CHEMBL1134766, “Synthesis of 2beta-acyl-3beta-(substituted naphthyl)-8-azabicyclo[3.2.1]octanes and their binding affinities at dopamine and serotonin transport sites” (J Med Chem, 2001) are Ki, Potency ratio and IC50 values, retold here.

The target of experiment [1] is Norepinephrine transporter (Rattus norvegicus, UniProt Q9WTR4). In words: Affinity for the displacement of [3H]paroxetine binding to norepinephrine transporter (NET) in rat frontal cortex membranes. Format: cell membranes, Membrane. A general note: In a radioligand displacement assay an active substance lowers the binding of a labelled ligand.
Experiment [2] addresses Monoamine transporters; serotonin & dopamine (Rattus norvegicus) (UniProt P31652+P23977). In words: SERT/DAT (serotonin transporter/dopamine transporter) binding potency ratio. Format: protein assay.
Experiment [3] deals with Sodium-dependent dopamine transporter (Rattus norvegicus, UniProt P23977). The experiment can be described thus: Inhibitory activity in displacing [125I]- RTI-55 binding to dopamine transporter in rat striatal membranes. Format: cell membranes, Striatum, Membrane. In short, it runs like this: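 Nonspecific binding was defined with 1 µM WF-23. Curves were fitted by nonlinear regression, and IC50 is reported because binding at this transporter is multiphasic. Values are mean ± SEM of ≥3 experiments, each run in triplicate.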

For experiment [4], the target named is Sodium-dependent serotonin transporter (Rattus norvegicus, UniProt P31652). The experiment can be described thus: Affinity for the displacement of [3H]paroxetine binding to serotonin transporter (SERT) in rat frontal cortex membranes. Format: cell membranes, Membrane. In short, it runs like this: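 Displacement of 0.4 nM [3H]paroxetine in frontal cortex membranes (50 mg original wet weight) dissected from frozen Sprague-Dawley rat brains, using 7-10 analogue concentrations. Nonspecific binding was defined with 10 µM fluoxetine. Ki was obtained by nonlinear curve fitting and the Cheng-Prusoff equation. Values are mean ± SEM of ≥3 experiments, each in triplicate.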
Sodium-dependent serotonin transporter, sequence (P31652 whole entry): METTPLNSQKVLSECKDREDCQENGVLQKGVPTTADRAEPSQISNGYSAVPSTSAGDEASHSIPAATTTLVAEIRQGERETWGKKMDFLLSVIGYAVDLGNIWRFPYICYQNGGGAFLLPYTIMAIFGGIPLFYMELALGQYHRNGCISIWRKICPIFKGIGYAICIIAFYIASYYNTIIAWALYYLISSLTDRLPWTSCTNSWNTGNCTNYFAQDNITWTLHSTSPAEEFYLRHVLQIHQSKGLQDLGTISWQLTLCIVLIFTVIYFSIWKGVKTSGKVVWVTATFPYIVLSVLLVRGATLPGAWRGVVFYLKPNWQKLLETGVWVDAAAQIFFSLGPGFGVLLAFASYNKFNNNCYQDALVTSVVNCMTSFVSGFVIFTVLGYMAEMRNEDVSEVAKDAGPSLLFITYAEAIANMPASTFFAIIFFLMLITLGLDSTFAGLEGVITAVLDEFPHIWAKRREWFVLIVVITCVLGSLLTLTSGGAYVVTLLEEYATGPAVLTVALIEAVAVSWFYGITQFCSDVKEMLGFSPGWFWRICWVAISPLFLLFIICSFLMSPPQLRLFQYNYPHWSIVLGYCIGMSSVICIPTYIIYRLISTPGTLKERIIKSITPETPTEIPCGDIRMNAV

Sodium-dependent dopamine transporter, sequence (P23977 whole entry): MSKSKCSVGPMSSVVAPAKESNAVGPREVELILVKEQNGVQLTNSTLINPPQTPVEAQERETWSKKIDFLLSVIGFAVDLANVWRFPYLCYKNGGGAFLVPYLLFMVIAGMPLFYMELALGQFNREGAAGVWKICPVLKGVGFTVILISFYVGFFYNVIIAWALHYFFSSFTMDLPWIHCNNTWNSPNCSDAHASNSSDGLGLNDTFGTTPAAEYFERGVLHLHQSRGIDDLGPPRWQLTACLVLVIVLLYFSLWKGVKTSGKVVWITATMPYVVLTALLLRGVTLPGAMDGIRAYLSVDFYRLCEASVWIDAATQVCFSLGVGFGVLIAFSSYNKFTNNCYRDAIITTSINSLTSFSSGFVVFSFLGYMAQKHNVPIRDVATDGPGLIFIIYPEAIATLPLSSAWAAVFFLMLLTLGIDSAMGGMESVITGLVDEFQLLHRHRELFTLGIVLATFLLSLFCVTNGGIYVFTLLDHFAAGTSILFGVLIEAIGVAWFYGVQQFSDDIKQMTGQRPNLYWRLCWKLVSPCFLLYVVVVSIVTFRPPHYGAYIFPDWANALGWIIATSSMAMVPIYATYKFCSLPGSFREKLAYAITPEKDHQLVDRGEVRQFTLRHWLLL
Monoamine transporters; serotonin & dopamine (Rattus norvegicus), sequence (P23977 whole entry, looked up): as the sequence (P23977 whole entry) above
Monoamine transporters; serotonin & dopamine (Rattus norvegicus), sequence (P31652 whole entry, looked up): as the sequence (P31652 whole entry) above
Norepinephrine transporter, sequence (Q9WTR4 whole entry): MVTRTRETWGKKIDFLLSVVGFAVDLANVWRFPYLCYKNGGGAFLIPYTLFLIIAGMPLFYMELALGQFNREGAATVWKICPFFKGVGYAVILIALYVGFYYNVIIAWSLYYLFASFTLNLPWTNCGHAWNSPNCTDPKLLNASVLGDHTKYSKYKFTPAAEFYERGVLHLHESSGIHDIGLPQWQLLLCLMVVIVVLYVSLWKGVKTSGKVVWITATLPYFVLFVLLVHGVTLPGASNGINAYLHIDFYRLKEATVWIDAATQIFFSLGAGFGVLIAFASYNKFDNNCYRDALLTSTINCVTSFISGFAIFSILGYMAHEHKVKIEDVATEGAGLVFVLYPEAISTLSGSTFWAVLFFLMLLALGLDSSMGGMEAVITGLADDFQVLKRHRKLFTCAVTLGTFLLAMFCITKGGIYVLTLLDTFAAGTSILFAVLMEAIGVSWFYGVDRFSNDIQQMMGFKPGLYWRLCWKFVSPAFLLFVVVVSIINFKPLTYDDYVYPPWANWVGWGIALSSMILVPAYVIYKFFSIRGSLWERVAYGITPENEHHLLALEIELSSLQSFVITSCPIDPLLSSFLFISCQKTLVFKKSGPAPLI

In experiment [1], `CCC(=O)C1C(c2ccc(C)cc2)CC2CCC1N2C` (configuration not stated) registered a Ki of 65 nM. In experiment [2], the Potency ratio was found to be 0.06.

`CCC(=O)C1C(c2ccc3cc(OC)ccc3c2)CC2CCC1N2C` (configuration not stated) gave an IC50 in experiment [3] of 0.13 nM. The compound also came in with a Ki in experiment [4] of 2.24 nM. In addition, the Potency ratio in experiment [2] was 0.05.

Compound `CCC(=O)C1C(c2ccc3cc(I)ccc3c2)CC2CCC1N2C` (configuration not stated) displayed an IC50 in experiment [3] of 0.35 nM. This compound had a Ki in experiment [4] of 0.37 nM. Moreover, the Potency ratio in experiment [2] was 1.

In turn, `CCC(=O)C1C(c2ccc3c([N+](=O)[O-])c(OC)ccc3c2)CC2CCC1N2C` (configuration not stated) came in with an IC50 in experiment [3] of 148 nM. This compound also displayed an inhibition constant (Ki) in experiment [4] of 15 nM. Further, the Potency ratio in experiment [2] worked out at 10.

With `CCC(=O)C1C(c2ccc3ccccc3c2)CC2CCC1N2C` (stereo in doubt) [listing 1 of 2 here], in experiment [3], the IC50 amounted to 2.51 nM. In addition, the results for the inhibitory constant (Ki) in experiment [1] and in experiment [4] were 68 nM and 16.4 nM, respectively.

Turning to `CC(C)C(=O)C1C(c2ccc3ccccc3c2)CC2CCC1N2C` (configuration not stated), in experiment [3], the IC50 amounted to 0.25 nM. The Ki in experiment [1] came out at 37.6 nM; in experiment [4] it was 2.08 nM. In experiment [2], the Potency ratio came to 0.12.

`CC(=O)C1C(c2cccc3ccccc23)CC2CCC1N2C` (stereo in doubt; form 1) [listing 1 of 2 here] displayed an IC50 in experiment [3] of 97 nM. This compound also displayed a Ki in experiment [4] of 217 nM.

Turning to `CC(=O)C1C(c2cccc3ccccc23)CC2CCC1N2C` (stereo in doubt; form 2) [listing 1 of 2 here], the Potency ratio in experiment [2] was determined as 0.4.

Take `CCC(=O)C1C2CCC(CC1c1ccc3ccccc3c1)N2` (configuration not stated): the IC50 in experiment [3] was found to be 0.03 nM. In addition, the Ki in experiment [1] amounted to 2.05 nM; in experiment [4], 0.23 nM. Also, the Potency ratio in experiment [2] stood at 0.13.

In the case of `CCC(=O)C1C(c2cccc3ccccc23)CC2CCC1N2C` (configuration not stated), the Ki in experiment [1] was found to be 49 nM. The Potency ratio in experiment [2] is 0.3.

In experiment [3], `CCC(=O)C1C(c2ccc3c(I)c(OC)ccc3c2)CC2CCC1N2C` (configuration not stated) displayed an IC50 of 1.31 nM. For the same compound, the figures for the inhibitory constant (Ki) in experiment [1] and in experiment [4] were 781 nM and 2.27 nM, respectively. In addition, in experiment [2], the Potency ratio is 0.6.

`CCC(=O)C1C(c2ccc3ccccc3c2)CC2CCC1N2C` (stereo in doubt) [listing 2 of 2 here]: the Potency ratio in experiment [2] worked out at 0.15.

Turning to `CCC(=O)C1C(c2ccc3ccc(I)cc3c2)CC2CCC1N2C` (configuration not stated), the IC50 in experiment [3] was 0.45 nM. Moreover, the affinity in experiment [4] corresponds to a Ki of 0.47 nM. In addition, the Potency ratio in experiment [2] was 0.5.

Regarding `CCC(=O)C1C(c2ccc3c(C(C)=O)c(OC)ccc3c2)CC2CCC1N2C` (configuration not stated), the IC50 in experiment [3] came out at 12.6 nM. Besides, the Ki was 498 nM in experiment [1] and 15.8 nM in experiment [4]. The Potency ratio in experiment [2] worked out at 0.8.

`CCC(=O)C1C(c2ccc3cc(C(C)C)ccc3c2)CC2CCC1N2C` (configuration not stated) returned an IC50 in experiment [3] of 0.39 nM. In experiment [4], this compound showed a Ki of 1.97 nM. The Potency ratio in experiment [2] came to 0.2.

`CCC(=O)C1C(c2ccc(CC)c3ccccc23)CC2CCC1N2C` (configuration not stated) showed an IC50 in experiment [3] of 75.1 nM. The figures for the Ki in experiment [1] and in experiment [4] were 4770 nM and 175 nM, respectively. In addition, the Potency ratio in experiment [2] turned out to be 0.7.

Turning to `CC(=O)C1C(c2ccc3ccccc3c2)CC2CCC1N2C` (configuration not stated), the IC50 in experiment [3] stood at 1.27 nM. The affinity in experiment [1], expressed as Ki, was 4.9 nM. For the same compound, the Potency ratio in experiment [2] turned out to be 1.2.

In the case of `CCC(=O)C1C(c2ccc3cc(CC)ccc3c2)CC2CCC1N2C` (configuration not stated), in experiment [3], the IC50 is 0.15 nM. Moreover, the results for the Ki in experiment [1] and in experiment [4] were 27.7 nM and 0.38 nM, respectively. In addition, in experiment [2], the Potency ratio was found to be 0.4.

As for `CC(=O)C1C(c2cccc3ccccc23)CC2CCC1N2C` (stereo in doubt; form 2) [listing 2 of 2 here], the Ki in experiment [1] stood at 165 nM.

Turning to `CCC(=O)C1C(c2ccc(C(C)C)c3ccccc23)CC2CCC1N2C` (configuration not stated), the IC50 in experiment [3] stood at 225 nM. The Ki is > 10000 nM in experiment [1] and 136 nM in experiment [4]. The Potency ratio in experiment [2] stood at 2.

In experiment [3], `CCC(=O)C1C(c2ccc(C)c3ccccc23)CC2CCC1N2C` (configuration not stated) came in with an IC50 of 25.1 nM. Also, the Ki in experiment [1] was 163 nM; in experiment [4], 8.99 nM. Also, the Potency ratio in experiment [2] came to 3.

As for `CCC(=O)C1C(c2ccc3ccccc3c2)CC2CCC1N2C` (stereo in doubt; 8), in experiment [2], the Potency ratio came to 0.3.

Consider `CC(=O)C1C(c2cccc3ccccc23)CC2CCC1N2C` (stereo in doubt; form 1) [listing 2 of 2 here], for which, in experiment [2], the Potency ratio was determined as 0.45.

Take `C=C(C)c1c(OC)ccc2cc(C3CC4CCC(C3C(=O)CC)N4C)ccc12` (configuration not stated): the IC50 in experiment [3] stood at 45 nM. The Ki in experiment [1] stood at 2330 nM; in experiment [4] it was 88 nM. The Potency ratio in experiment [2] amounted to 0.5.

`CCC(=O)C1C(c2ccc3c(CC)c(OC)ccc3c2)CC2CCC1N2C` (configuration not stated) came in with an IC50 in experiment [3] of 30.8 nM. Moreover, the Ki is 3360 nM in experiment [1] and 7.55 nM in experiment [4]. Further, the Potency ratio in experiment [2] amounted to 4.1.

Broadly, the Ki is the equilibrium dissociation constant of an inhibitor or competing ligand from its target. As a reminder, the IC50 is the concentration that gives 50% inhibition. A low value points to higher potency.
